# According to ChEMBL document CHEMBL1158343, “Synthesis, antimicrobial and antiviral evaluation of substituted imidazole derivatives” (Eur J Med Chem, 2009):
# Tests used:
# Aspergillus niger = assay: Antimicrobial activity against Aspergillus niger after 7 days by tube dilution method; assay type: functional; details: 168 h
# Summary of the method: (§1)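 Tube dilution in DMSO (stock 100 mg/ml) with serial dilutions; incubation 37 °C for 48 h for C. albicans (other organisms' times truncated in text). MIC read as lowest concentration inhibiting visible growth. Norfloxacin (bacteria) and fluconazole (fungi) as reference drugs.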
# Bacillus subtilis = assay: Antimicrobial activity against Bacillus subtilis after 24 hrs by tube dilution method; assay type: functional; summary of the method: as §1
# Candida albicans = assay: Antimicrobial activity against Candida albicans after 48 hrs by tube dilution method; assay type: functional; summary of the method: as §1
# Staphylococcus aureus = assay: Antimicrobial activity against Staphylococcus aureus after 24 hrs by tube dilution method; assay type: functional; summary of the method: as §1
# Escherichia coli = assay: Antimicrobial activity against Escherichia coli after 24 hrs by tube dilution method; assay type: functional; summary of the method: as §1
# [1] = test system: Vesicular stomatitis virus; assay: Antiviral activity against VSV infected in human HeLa cells assessed as reduction in virus-induced cytopathogenicity after 3 days; assay type: functional, organism-based; details: 72 h
# [2] = test system: Vesicular stomatitis virus; assay: Antiviral activity against VSV infected in human HEL cells assessed as reduction in virus-induced cytopathogenicity after 3 days; assay type: functional, organism-based; details: 72 h
# [3] = Cytotoxicity against african green monkey Vero cells assessed as alteration in cell morphology; assay type: cell-based; details: chlorocebus sabaeus
# Summary of the method: (§2)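 Uninfected cell cultures tested in parallel with the CPE-reduction antiviral assay; cells grown to confluency, then serial compound dilutions added and incubated at 37 °C (3 days in the parallel antiviral set-up). Read-out is microscopic examination of morphology; value is the minimum cytotoxic concentration, the lowest causing a microscopically detectable alteration of normal cell morphology.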
# Punta Toro virus = assay: Antiviral activity against Punta Toro virus infected in african green monkey Vero cells assessed as reduction in virus-induced cytopathogenicity after 3 days; assay type: functional, organism-based; details: 72 h
# Sindbis virus = assay: Antiviral activity against Sindbis virus infected in african green monkey Vero cells assessed as reduction in virus-induced cytopathogenicity after 3 days; assay type: functional, organism-based; details: 72 h
# Coxsackievirus B4 [4] = assay: Antiviral activity against Coxsackievirus B4 infected in human HeLa cells assessed as reduction in virus-induced cytopathogenicity after 3 days; assay type: functional, organism-based; details: Enterovirus B, 72 h
# [5] = Cytotoxicity against human HeLa cells assessed as alteration in cell morphology; assay type: cell-based; summary of the method: as §2
# [6] = Cytotoxicity against human HEL cells assessed as alteration in cell morphology; assay type: cell-based; summary of the method: as §2
# Human alphaherpesvirus 2 = assay: Antiviral activity against HSV2 G infected in human HEL cells assessed as reduction in virus-induced cytopathogenicity after 3 days; assay type: functional, organism-based; details: Human alphaherpesvirus 2, strain G, 72 h
# Human respirovirus 3 = assay: Antiviral activity against Parainfluenza-3 virus infected in african green monkey Vero cells assessed as reduction in virus-induced cytopathogenicity after 3 days; assay type: functional, organism-based; details: Human respirovirus 3, Vero, 72 h
# [7] = test system: Mammalian orthoreovirus 1; assay: Antiviral activity against Reovirus 1 infected in african green monkey Vero cells assessed as reduction in virus-induced cytopathogenicity after 3 days; assay type: functional, organism-based; details: Mammalian orthoreovirus 1, Vero, 72 h
# [8] = test system: Respiratory syncytial virus; assay: Antiviral activity against RSV infected in human HeLa cells assessed as reduction in virus-induced cytopathogenicity after 3 days; assay type: functional, organism-based; details: 72 h
# Human alphaherpesvirus 1 [9] = assay: Antiviral activity against HSV1 KOS infected in human HEL cells assessed as reduction in virus-induced cytopathogenicity after 3 days; assay type: functional, organism-based; details: Human alphaherpesvirus 1, KOS, 72 h
# Human alphaherpesvirus 1 [10] = assay: Antiviral activity against thymidine kinase-deficient acyclovir-resistant HSV1 KOS infected in human HEL cells assessed as reduction in virus-induced cytopathogenicity after 3 days; assay type: functional, organism-based; details: Human alphaherpesvirus 1, KOS, 72 h
# Coxsackievirus B4 [11] = assay: Antiviral activity against Coxsackievirus B4 infected in african green monkey Vero cells assessed as reduction in virus-induced cytopathogenicity after 3 days; assay type: functional, organism-based; details: Enterovirus B, 72 h
SMILES,MFC (Aspergillus niger),MIC (Aspergillus niger),MBC (Bacillus subtilis),MIC (Bacillus subtilis),MFC (Candida albicans),MIC (Candida albicans),MBC (Staphylococcus aureus),MIC (Staphylococcus aureus),MBC (Escherichia coli),MIC (Escherichia coli),EC50 [1],EC50 [2],MCC [3],EC50 (Punta Toro virus),EC50 (Sindbis virus),EC50 (Coxsackievirus B4 [4]),MCC [5],MCC [6],EC50 (Human alphaherpesvirus 2),EC50 (Human respirovirus 3),also measured
O=[N+]([O-])c1cccc(-c2ncc[nH]2)c1,264 µM,33 µM,33 µM,4 µM,264 µM,33 µM,33 µM,4 µM,33 µM,4 µM,–,–,–,–,–,–,–,–,–,–,–
Cc1cccc(-c2ncc[nH]2)c1C,144 µM,17 µM,36 µM,4 µM,289 µM,72 µM,36 µM,4 µM,36 µM,4 µM,–,–,–,–,–,–,–,–,–,–,–
O=C(c1ccc([N+](=O)[O-])cc1)n1ccnc1-c1ccccc1[N+](=O)[O-],73 µM,4 µM,295 µM,36 µM,295 µM,36 µM,295 µM,36 µM,295 µM,36 µM,> 100 µg/mL,> 100 µg/mL,> 100 µg/mL,> 100 µg/mL,> 100 µg/mL,> 100 µg/mL,> 100 µg/mL,> 100 µg/mL,> 100 µg/mL,> 100 µg/mL,EC50 [7]: > 100 µg/mL; EC50 [8]: > 100 µg/mL; EC50 (Human alphaherpesvirus 1 [9]): > 100 µg/mL; EC50 (Human alphaherpesvirus 1 [10]): > 100 µg/mL; EC50 (Coxsackievirus B4 [11]): > 100 µg/mL
O=C(O)c1ccccc1-c1nccn1C(=O)c1ccc([N+](=O)[O-])cc1,148 µM,9 µM,18 µM,2 µM,256 µM,18 µM,18 µM,2 µM,18 µM,2 µM,> 100 µg/mL,> 100 µg/mL,> 100 µg/mL,> 100 µg/mL,> 100 µg/mL,> 100 µg/mL,> 100 µg/mL,> 100 µg/mL,> 100 µg/mL,> 100 µg/mL,EC50 [7]: > 100 µg/mL; EC50 [8]: > 100 µg/mL; EC50 (Human alphaherpesvirus 1 [9]): > 100 µg/mL; EC50 (Human alphaherpesvirus 1 [10]): > 100 µg/mL; EC50 (Coxsackievirus B4 [11]): > 100 µg/mL
Clc1ccc(-c2ncc[nH]2)cc1,561 µM,702 µM,702 µM,8 µM,280 µM,35 µM,35 µM,4 µM,702 µM,8 µM,–,–,–,–,–,–,–,–,–,–,–
Brc1ccc(-c2ncc[nH]2)cc1,112 µM,14 µM,28 µM,3 µM,224 µM,28 µM,28 µM,3 µM,28 µM,3 µM,–,–,–,–,–,–,–,–,–,–,–
Clc1cccc(-c2ncc[nH]2)c1,280 µM,35 µM,140 µM,17 µM,280 µM,35 µM,35 µM,4 µM,561 µM,702 µM,–,–,–,–,–,–,–,–,–,–,–
O=C(O)c1ccccc1-c1ncc[nH]1,265 µM,33 µM,33 µM,4 µM,526 µM,66 µM,531 µM,4 µM,265 µM,4 µM,–,–,–,–,–,–,–,–,–,–,–
O=C(c1ccc([N+](=O)[O-])cc1)n1ccnc1-c1ccc(Cl)cc1,76 µM,4 µM,305 µM,19 µM,152 µM,19 µM,152 µM,38 µM,305 µM,38 µM,> 100 µg/mL,> 100 µg/mL,> 100 µg/mL,> 100 µg/mL,> 100 µg/mL,45 µg/mL,> 100 µg/mL,> 100 µg/mL,> 100 µg/mL,> 100 µg/mL,EC50 [7]: > 100 µg/mL; EC50 [8]: > 100 µg/mL; EC50 (Human alphaherpesvirus 1 [9]): > 100 µg/mL; EC50 (Human alphaherpesvirus 1 [10]): > 100 µg/mL; EC50 (Coxsackievirus B4 [11]): > 100 µg/mL
O=[N+]([O-])c1ccccc1-c1ncc[nH]1,264 µM,33 µM,33 µM,4 µM,264 µM,33 µM,33 µM,4 µM,33 µM,4 µM,–,–,–,–,–,–,–,–,–,–,–
O=C(c1ccc([N+](=O)[O-])cc1)n1ccnc1-c1ccccc1Cl,76 µM,9 µM,19 µM,2 µM,152 µM,38 µM,19 µM,2 µM,19 µM,2 µM,> 100 µg/mL,> 100 µg/mL,> 100 µg/mL,> 100 µg/mL,> 100 µg/mL,> 100 µg/mL,> 100 µg/mL,> 100 µg/mL,> 100 µg/mL,> 100 µg/mL,EC50 [7]: > 100 µg/mL; EC50 [8]: > 100 µg/mL; EC50 (Human alphaherpesvirus 1 [9]): > 100 µg/mL; EC50 (Human alphaherpesvirus 1 [10]): > 100 µg/mL; EC50 (Coxsackievirus B4 [11]): > 100 µg/mL
